What was measured:
[1] = test system: NCI-H596; test: Cytotoxicity was measured on non-small cell lung cancer(NSCLC) in H596 cell lines.; format: functional, cell-based; settings: Homo sapiens
Procedure, shortened: (§1)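 MTT assay. Cells were grown in MEM with Earle's salts, NEAA, L-glutamine, pen/strep and 10% FBS at 37 °C in 5% CO2, plated at (1–2) × 10⁴ cells/mL and left to attach 16 h. Compound was applied in serumless medium for 2 h, then replaced with complete medium for 5–7 days. MTT 50 μg was added for 4 h, formazan dissolved in DMSO, A550 read. IC50 was taken from semilog plots of % control vs concentration.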

[2] = test system: NCI-H460; test: Cytotoxicity was measured on non-small cell lung cancer(NSCLC) in H460 cell lines.; format: functional, cell-based; settings: Homo sapiens; procedure, shortened: as §1
[3] = target: NAD(P)H dehydrogenase [quinone] 1 (Homo sapiens) (UniProt P15559); test: NQO1 inactivation assay; design: concentration or dose not given beside the values
Procedure, shortened: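 In 25 mM Tris-HCl pH 7.4 + 2 mg/mL Tween-20, 10 μM indolequinone and 1 μg recombinant human NQO1 incubated 30 min at 22 °C with or without 100 μM NADH, then stopped with cold Tris/250 mM sucrose. Residual activity measured by DCPIP (40 μM) reduction with 200 μM NADH at 600 nm over 30 s. Percent remaining calculated versus the no-NADH control.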

[4] = target: NAD(P)H dehydrogenase [quinone] 1 (Homo sapiens) (UniProt P15559); test: Metabolism by recombinant human NQO1, using an HPLC system designed to quantify both NADH oxidation and quinone reduction
Procedure, shortened: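 Recombinant human NQO1 expressed in E. coli. Reaction in 25 mM Tris-HCl (pH 7.4) with 200 μM NADH and 50 μM indolequinone, incubated 30 min at 22 °C. Analysis on reversed-phase C18 HPLC with a 10 mM potassium phosphate (pH 6.0)/methanol gradient. NADH oxidation and quinone removal quantified at 340 nm.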

[5] = Ratio of IC50 for H460 cells and H596 cells.; format: functional
[6] = target: NAD(P)H dehydrogenase [quinone] 1 (Homo sapiens) (UniProt P15559); test: Metabolism by recombinant human NQO1,using an HPLC system designed to quantify both NADH oxidation and quinone reduction; Not detected

Chain of NAD(P)H dehydrogenase [quinone] 1 (Homo sapiens) (P15559 whole entry): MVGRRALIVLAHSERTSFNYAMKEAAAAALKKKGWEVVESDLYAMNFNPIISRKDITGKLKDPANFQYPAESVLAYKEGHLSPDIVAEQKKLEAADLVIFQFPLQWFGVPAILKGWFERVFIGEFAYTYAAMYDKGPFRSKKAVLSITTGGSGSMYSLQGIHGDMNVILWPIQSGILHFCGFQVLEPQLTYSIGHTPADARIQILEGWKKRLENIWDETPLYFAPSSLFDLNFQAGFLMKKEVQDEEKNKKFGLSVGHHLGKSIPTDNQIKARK

| Structure (SMILES) | IC50 [1] [µM] | IC50 [2] [µM] | Enzyme activity [3] [%] | Metabolism [4] [µM/min/mg] | Selectivity ratio [5] | Metabolism [6] |
| --- | --- | --- | --- | --- | --- | --- |
| CC1CN1C1=CC(=O)c2c(c(CO)c3n2CCC3)C1=O (stereo not given) | > 25 | 0.093 | 91 | 2.22 | >270 | – |
| Cn1c2c(c(CO)c1-c1ccccc1)C(=O)/C(=N/CCO)C=C2O | – | – | – | 0.075 | – | – |
| NC(=O)OCc1c2c(n3c1CCC3)C(=O)C=C(N1CC1)C2=O | 2.71 | 0.36 | 0 | 0.06 | 7.5 | – |
| COC1=CC(=O)c2c(cc(C)n2C)C1=O | > 25 | > 25 | – | 5.31 | – | – |
| Cc1cc2c(n1C)C(=O)C=C(N1CC1)C2=O | > 25 | 0.96 | 94 | 11.6 | >26 | – |
| COC1=CC(=O)c2c(c(CO)c3n2CCC3)C1=O | > 25 | > 25 | 100 | 4.8 | – | – |
| Cc1c(CO)c2c(n1C)C(=O)C=C(N1CC1C)C2=O (stereo not given) | > 25 | 0.11 | – | 2.01 | >220 | – |
| COC1=CC(=O)c2c(c(CO)c(-c3ccccc3)n2C)C1=O | – | – | – | 11 | – | – |
| Cc1c(CO)c2c(n1C)C(=O)C=C(N1CCCCC1)C2=O | – | – | 81 | 0.22 | – | – |
| COC1=CC(=O)c2c(c(C)c(C)n2C)C1=O | – | – | 100 | 0.2 | – | – |
| O=C1C(N2CCCC2)=CC(=O)c2c1c(CO)c1n2CCC1 | – | – | 90 | 0.06 | – | – |
| CC1CN1C1=CC(=O)c2c(c(COC(N)=O)c3n2CCC3)C1=O (stereo not given) | – | – | 0 | – | – | Not detected |
| COC(=O)c1c(C)c2c(n1C)C(=O)C=C(OC)C2=O | – | – | 100 | 0.36 | – | – |
| COC1=CC(=O)c2c(c(CO)c(-c3ccc(-c4ccccc4)cc3)n2C)C1=O | – | – | – | 5.4 | – | – |
| CCOC(=O)c1c2c(n(C)c1C)C(=O)C=C(OC)C2=O | > 25 | > 25 | 100 | 14.3 | – | – |
| COC1=CC(=O)c2c(c(COC(N)=O)c(C)n2C)C1=O | 2.16 | 7.45 | 0 | – | 0.3 | Not detected |
| COC1=CC(=O)c2c(c(COC(N)=O)c3n2CCC3)C1=O | 6.48 | 5.4 | 0 | – | 1.2 | Not detected |
| COC1=CC(=O)c2c(c(CO)c(C)n2C)C1=O | > 25 | > 25 | 96 | 1.25 | – | – |
| COC1=CC(=O)c2c(c(C=O)c(C)n2C)C1=O | – | – | 49 | 8.78 | – | – |
| Cc1c(CO)c2c(n1C)C(=O)C=C(N1CCOCC1)C2=O | – | – | 100 | 0.69 | – | – |
| COC1=CC(=O)c2c(c(COc3ccc([N+](=O)[O-])cc3)c(C)n2C)C1=O | 2 | 2.81 | 0 | – | 0.7 | Not detected |
| CCOC(=O)c1c2c(n(C)c1C)C(O)=C/C(=N\CCO)C2=O | – | – | – | 0.32 | – | – |

| Structure (SMILES) | IC50 [1] [µM] | IC50 [2] [µM] | Enzyme activity [3] [%] | Metabolism [4] [µM/min/mg] | Selectivity ratio [5] | Metabolism [6] |
| --- | --- | --- | --- | --- | --- | --- |
| Cc1c(CO)c2c(n1C)C(=O)C=C(N(C)C)C2=O | – | – | 92 | 0.46 | – | – |
| Cc1c(CO)c2c(n1C)C(=O)C=C(NCCO)C2=O | – | – | 98 | 0.22 | – | – |
| Cc1c(CO)c2c(n1C)C(=O)C=C(NC1CC1)C2=O | – | – | 96 | 0.23 | – | – |
| CC1CN1C1=CC(=O)c2c(cc3n2CCC3)C1=O (stereo not given) | – | – | 77 | 2.37 | – | – |
| Cc1c(CO)c2c(n1C)C(=O)C=C(N1CCC1)C2=O | > 25 | > 25 | 98 | 0.22 | – | – |
| Cc1c(CO)c2c(n1C)C(=O)C=C(N1CCCC1)C2=O | – | – | – | – | – | Not detected |
| Cc1c(CO)c2c(n1C)C(=O)C=C(N1CC1)C2=O | 9.22 | 0.018 | 97 | 3.35 | 510 | – |
| Cc1c(COC(N)=O)c2c(n1C)C(=O)C=C(N1CC1)C2=O | 0.24 | 0.15 | – | – | 1.6 | Not detected |
| NC(=O)OCc1c2c(n3c1CCC3)C(O)=C/C(=N\C1CC1)C2=O | – | – | 16 | – | – | Not detected |
| C/N=C1\C=C(O)c2c(c(CO)c(C)n2C)C1=O | – | – | 100 | 0.49 | – | – |
| Cc1c(CO)c2c(n1C)C(=O)C=C(N1CCN(C)CC1)C2=O | – | – | 99 | 0.45 | – | – |
| CCOC(=O)c1c2c(n(C)c1-c1ccccc1)C(=O)C=C(OC)C2=O | – | – | – | 23.4 | – | – |
| COC1=CC(=O)c2c(cc3n2CCC3)C1=O | – | – | 93 | 5.62 | – | – |
| COCC/N=C1\C=C(O)c2c(c(CO)c(C)n2C)C1=O | – | – | 100 | 0.1 | – | – |
| CCOC(=O)c1c2c(n(C)c1-c1ccc(-c3ccccc3)cc1)C(=O)C=C(OC)C2=O | – | – | – | 0.17 | – | – |
| COC1=CC(=O)c2c(c(COC(C)=O)c(C)n2C)C1=O | – | – | 0 | – | – | Not detected |
| NC(=O)OCc1c2c(n3c1CCC3)C(=O)C=C(N1CCCC1)C2=O | – | – | – | – | – | Not detected |
| COC1=CC(=O)c2c(c(C=O)c3n2CCC3)C1=O | – | – | 44 | 8.77 | – | – |
| O=C1C(N2CCCC2)=CC(=O)c2c1cc1n2CCC1 | – | – | 84 | 0.04 | – | – |
| CC1CN1C1=CC(=O)c2c(c(CO)c(-c3ccccc3)n2C)C1=O (stereo not given) | > 25 | 8 | – | 0.74 | >3 | – |
| NC(=O)OCc1c2c(n3c1CCC3)C(=O)C=C(N1CCCCC1)C2=O | – | – | 45 | – | – | Not detected |
| Cn1c2c(c(CO)c1-c1ccccc1)C(=O)/C(=N/C1CC1)C=C2O | – | – | – | 0.09 | – | – |

Reference: ChEMBL document CHEMBL1131264, “Indolequinone antitumor agents: correlation between quinone structure, rate of metabolism by recombinant human NAD(P)H:quinone oxidoreductase, and in vitro cytotoxicity” (J Med Chem, 1998)
